Measurements of several laboratories.
In brackets after ≈: the same amount, converted by molar mass.

CC(C)OCCNc1nc(Cl)c2c(c1O)C(=O)C1=C(O)[C@]3(O)C(=O)C(C(N)=O)=C(O)[C@@H](N(C)C)[C@@H]3C[C@@H]1C2.Cl.Cl.Cl — MIC (Enterobacter cloacae; microbial growth, broth dilution; ATCC13047): 32 µg/mL
CC(C)Oc1c(NC(=O)c2ccc(NC(=O)[C@H](CC(N)=O)NC(=O)c3ccc(NC(=O)c4ccc(C#N)cn4)cc3)cc2)ccc(C(=O)Nc2ccc(C(=O)O)cc2)c1O — MIC (Enterobacter cloacae; microbial growth; DSM30054): > 64 µg/mL
CN(C)[C@@H]1C(O)=C(C(N)=O)C(=O)[C@@]2(O)C(O)=C3C(=O)c4c(O)c(N)nc(F)c4C[C@H]3C[C@@H]12.Cl.Cl — MIC (Enterobacter cloacae; microbial growth, broth dilution; ATCC13047): 0.5 µg/mL
C/C=C(\C)c1cc(O)c(C)c(OC(=O)c2c(C)c(Cl)c(O)c(Cl)c2O)c1 — MIC (Enterococcus gallinarum; microbial growth, broth dilution; GALLINARUM): 8 µg/mL (≈ 20.1 µM)
CO[C@@H](C(N)=O)[C@H](NC(=O)c1ccc(NC(=O)c2ccc(C#N)cc2)cc1)C(=O)Nc1ccc(C(=O)Nc2ccc(C(=O)Nc3ccc(C(=O)O)cc3)c(O)c2OC(C)C)cc1 — MIC (Serratia marcescens; microbial growth; DSM30121): > 64 µg/mL
CN[C@H](CC(C)C)C(=O)N[C@H]1C(=O)N[C@@H](CC(N)=O)C(=O)N[C@H]2C(=O)N[C@H]3C(=O)N[C@H](C(=O)N[C@H](C(=O)O)c4cc(O)cc(O)c4-c4cc3ccc4O)[C@H](O)c3ccc(c(Cl)c3)Oc3cc2cc(c3O[C@@H]2O[C@H](CO)[C@@H](O)[C@H](O)[C@H]2O[C@H]2C[C@](C)(N)[C@H](O)[C@H](C)O2)Oc2ccc(cc2Cl)[C@H]1O — MIC (Enterococcus gallinarum; microbial growth, broth dilution; GALLINARUM): 4 µg/mL (≈ 2.76 µM)
Cc1c(CN(C)C(=O)/C=C/c2cnc3c(c2)CC(CCN)C(=O)N3)oc2ccccc12.Cl (centres unmarked) — MIC (Enterobacter cloacae; microbial growth, broth dilution): 8 µg/mL
C/C=C(\C)c1cc(OC(=O)c2c(C)c(Cl)c(O)c(Cl)c2O)c(C)c(O)c1C(=O)O — MIC (Enterococcus gallinarum; microbial growth, broth dilution; GALLINARUM): 64 µg/mL (≈ 145 µM)
CCCNc1nc(N(C)C)c2c(c1O)C(=O)C1=C(O)[C@]3(O)C(=O)C(C(N)=O)=C(O)[C@@H](N(C)C)[C@@H]3C[C@@H]1C2.Cl.Cl — MIC (Enterobacter cloacae; microbial growth, broth dilution; ATCC13047): > 32 µg/mL
CCCC[C@H]1CN(CCCC[C@H]2CNC(=N)N2CCc2cccc(C(F)(F)F)c2)C(=N)N1CCCCC1CCCCC1 — MBC (Enterobacter cloacae; microbial killing): 4.2 µM (≈ 2.48 µg/mL)
C/C(=C\c1ccc(C#N)cc1)C(=O)Nc1ccc(C(=O)N[C@@H](CC(N)=O)C(=O)Nc2ccc(C(=O)Nc3ccc(C(=O)Nc4ccc(C(=O)O)cc4)c(O)c3OC(C)C)cc2)cc1 — MIC (Serratia marcescens; microbial growth; DSM30121): > 64 µg/mL
